Reference: ChEMBL document CHEMBL4513216, “Probing the Open Global Health Chemical Diversity Library for Multistage-Active Starting Points for Next-Generation Antimalarials” (ACS Infect Dis, 2020)

Experiment: Toxicity liver stage against HepG2, at 10uM
Type: cell-based
Design: test concentration 10 uM, cell line HepG2-A16-CD81EGFP
Conditions: human, HepG2-A16-CD81EGFP cells; read-out: INHIBITION
How it was run: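 Uninfected HepG2-A16-CD81EGFP cells, 3 × 10^3 per well, 1536-well, plated on prespotted compound at 10 μM final, parasite-free screening media added to match infected plates; puromycin 10 μM positive, DMSO 0.5% negative; run in parallel with 48 h PbLuc assay at 37 °C, 5% CO2; viability by CellTiter-Glo luminescence, normalized to controls.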

SMILES	cytotoxicity at 10 µM
Cc1cnc(CC2COCCN(C(=O)c3cncnc3)C2)cn1 (centres undefined)	0.187%
COCCC(=O)N1CCC2(COCc3cnc(-c4ccccc4)nc32)C1 (centres undefined)	3.6%
CC(C)Oc1ccc(CNC(=O)NCc2ccncc2)cc1F	-18.3%
CCS(=O)(=O)N1CCC[C@]2(C(=O)N(C)C)CN(c3ncccn3)C[C@@H]2C1	-3.26%
O=C(c1occc1CN1C(=O)Cc2ccccc21)N1CC(O)C1	-4.43%
Cc1ccc(CN2CCn3c(CNC(=O)c4cccn4C)cnc3C2)s1	1.82%
CCC[C@@H]1CN(C(=O)c2ccccc2-c2ncc[nH]2)C[C@H]1N(C)C	-3.17%
CCSc1cc(C(=O)NCc2ccc(C(=O)NC)cc2)ccn1	32.6%
CNC(=O)[C@@H]1C[C@@H](N)CN1c1nc(N2CCCC2)nc(C)c1C	-7.82%
Fc1ccccc1CN1CCCC2(CCN(c3ncccn3)C2)C1 (centres undefined)	-104%
COc1cccc([C@@H](C)n2ccnc2-c2cc3n(n2)CCNC3)c1	3.09%
Cc1noc2nc(C3CCN(Cc4cccnc4)CC3)cc(C(F)F)c12	-2.5%
CCCc1cc(NC(=O)c2cccc(N3CCCNC3=O)c2)n[nH]1	3.14%
CN(C)c1ncnc2c1CCN(S(=O)(=O)c1cccc(Cl)c1Cl)C2	10.4%
O=C(c1cccnc1-n1cncn1)N1CCN(C2CCCC2)CC1	8.7%
COc1ccc(CNc2c(C)nn(C(C)C)c2C)cc1OC	-38.5%
COCC(=O)N[C@H]1C[C@@H](Cc2cc(CN3CCOCC3)on2)C1(C)C	0.66%
Cc1nc(CN2CCCC2c2noc(C3CC3)n2)nc2ccccc12 (centres undefined)	-19%
Cc1ccc(CN2CC3(CCN(C(=O)C4CC4)CC3)CC2C(=O)O)o1 (centres undefined)	1.52%
Cc1cc(CN2C[C@@H]3COC[C@]3(COCc3csc(C)n3)C2)no1	1.17%
Cc1noc(NCc2ccc(F)cc2)n1	-5.92%
O=C1C[C@@H]2CC[C@H](CN1)N2C(=O)CCc1ccccc1	-0.0739%

SMILES	cytotoxicity at 10 µM
Cc1cc(C)c(CNC(=O)N2CCC(N3CCCCC3)CC2)c(=O)[nH]1	7.53%
COCC(=O)NCc1cc(=O)n2c(n1)CN(CC1CC1)CCC2	-88.5%
CC(C)c1cc(C(=O)N2CCN(Cc3ccsc3)CC2)n[nH]1	0.0711%
Cc1nn(C)c(C)c1NC(=O)c1cccc(CN2C[C@H]3CC[C@@H](C2)N3)c1	-0.277%
CN(C)Cc1cc(=O)n2c(n1)CN(C(=O)Cc1ccsc1)CCC2	-4.43%
CC(C)NC(=O)N1CCC2(CC1)Cc1ccccc1CN(C)C2=O	5.55%
Cc1ccc(C(=O)N2CCC(c3nccn3C(C)C)CC2)c(=O)[nH]1	4.75%
COC(=O)CCC(=O)N1CCc2[nH]nc(-c3ccc(F)c(F)c3)c2C1	0.604%
CCNc1ncc(C(=O)NC2CCOCC2)cn1	4.37%
O=C(NC[C@H]1CCCO1)c1ccc(S(=O)(=O)N2C[C@H]3C[C@@H]2CN3)cc1	2.5%
Cc1ccc(C(=O)N2C[C@@H]3COC[C@]3(COc3cccnc3)C2)cn1	-3.91%
CCCN(CC1CC1)S(=O)(=O)c1ccc(NC(C)=O)cc1	9.35%
CCCc1noc2ncc(C(=O)N3CCCC3c3cnn(C)c3)cc12 (centres undefined)	-11.9%
Cn1cc(CN(CC2(O)CNCCOC2)C2CCCCC2)cn1 (centres undefined)	3.09%
O=C(CCn1cncn1)N1CCCC(CO)(CCCc2ccccc2)C1 (centres undefined)	4.25%
COc1c(C2CCCN2c2ncnc3c2CCC3)c(C)nn1C (centres undefined)	10.5%
CCN(CC)C(=O)Cn1ccc2cc(NC(C)=O)ccc21	-10.2%
COC(=O)c1ccc(OC)c(CN2CCN(CC(C)C)C(=O)C2C)c1 (centres undefined)	-20.3%
Cc1ccn(CCC(=O)NCCc2ccco2)n1	-4.81%
Cn1cc(C2=CCN(CCCOc3ccc(C(N)=O)cc3)CC2)cn1	6.39%
N#Cc1cccc(CN2C[C@@H](F)[C@@H](OCc3nc4cnccc4[nH]3)C2)c1	3.62%
COc1ccccc1N1CCN(C(=O)COc2c(C)occc2=O)CC1	-0.426%

SMILES	cytotoxicity at 10 µM
COc1ccc2ccccc2c1CNCC1CCS(=O)(=O)C1 (centres undefined)	4.51%
Cc1nnc(NC(=O)NC2CCCc3c2cnn3CCO)s1 (centres undefined)	6.66%
CSCc1noc(Cn2ccc3ccccc3c2=O)n1	3.63%
CSc1ccccc1C(=O)N1C[C@@H]2CC[C@H]1CN(C(=O)C1CCC1)C2	-6.75%
O=C(c1ccc(F)cc1Cl)N1CCn2c(nnc2C(F)(F)F)C1	-6.7%
COCC1c2c(cnn2CC2CCOCC2)CCN1Cc1ccoc1 (centres undefined)	-20%
CCN1CCN(c2ncnc3c2CCN(C(=O)C2CC2)C3)CC1	-3.2%
Cc1cccc(-c2nc(CN3CC(n4nc(C)cc4C)C3)no2)c1	1.37%
Cc1cc(OCC(=O)NS(=O)(=O)c2cccnc2)ccc1Cl	0.544%
Cc1ccc(C(=O)N2CC(=O)N(Cc3ccco3)CC(O)C2)cc1 (centres undefined)	-0.817%
CN1CCCC1c1ccc(C(=O)Nc2c3c(nn2C)CCC3)s1 (centres undefined)	-7.3%
COc1ccccc1OCCNCc1c(C(C)C)nn(C)c1N(C)C	-12.8%
NC(=O)NC1CCN(Cc2ccccc2OCC(F)(F)F)CC1	0.451%
COc1cccc(-c2n[nH]cc2CNC2CCN(C3CC3)CC2)c1	-3.78%
O=S(=O)(NC1CCCCC12OCCO2)c1cc(F)cc(F)c1 (centres undefined)	-3.55%
Cn1ncc(C(=O)N2CCCC(n3cccn3)C2)c1C1CC1 (centres undefined)	4.98%
Cc1nnc2n1CCN(C(=O)c1ccnc(N(C)C)c1)C2	-16.2%
O=C(c1ccco1)N1CCC2(CCOC2)C1 (centres undefined)	-3.65%
CC(C)c1nc(CN2CCCN(Cc3nnc(C4CC4)o3)CC2)no1	-0.794%
Cn1cc([C@@H]2CN(S(C)(=O)=O)C[C@H]2N)c2ccncc21	2.61%
Cc1nc(N2CCOCC2)ncc1-c1cc(O)nc(N2CCCC2)n1	7.63%
CCC(c1ccc(F)cc1)S(=O)(=O)CCO (centres undefined)	-136%

SMILES	cytotoxicity at 10 µM
CCN(Cc1nc2c(cnn2C)c(=O)[nH]1)c1ccccc1C	2.78%
CCc1noc(CN(CC(=O)N2CCCCC2)c2ccc(C)cc2)n1	-3.24%
Cc1nn2c(N3CCCC(C(N)=O)C3)cc(-c3ccccc3)nc2c1C (centres undefined)	-4.45%
CN(CC(=O)N1CCOCC(CO)C1)Cc1ccc(F)cc1 (centres undefined)	-2.82%
CC1=Nc2c(c(=O)[nH]n2C2CCCC2)C(c2ccc(O)cc2)S1 (centres undefined)	-3.39%
Cc1c(C(=O)NS(=O)(=O)c2ccsc2)cnn1CC(C)C	11.6%
Cc1cc(-c2ccccc2)nc(C2CCCN2S(C)(=O)=O)n1 (centres undefined)	3.5%
CN(Cc1c(F)cccc1Cl)C(=O)CN(C)C1CCc2ccccc21 (centres undefined)	11.3%
CCNc1ncc(C(=O)NCc2csc(-c3cnccn3)n2)cn1	0.185%
CC(C)n1nc(CN2CCCCC2)c2c1CN(C(=O)c1ccno1)C2	4.19%
O=C1CCCCN1CCCC(=O)N1CCC2(CC1)[C@H](O)C[C@@H]2O	1.12%
CN1CC[C@]2(CN(CC3CCOC3)C[C@H]2c2ccccc2)C1=O (some centres undefined)	0.619%
CN(C)C(=O)CN(C)C(=O)c1cccn1CCc1ccccc1	1.17%
O=C(NC1CCN(c2ccccc2Br)C1)c1c[nH]nn1 (centres undefined)	-17.9%
O=C1CC[C@H]2[C@H](CCN2S(=O)(=O)C2CC2)N1CCN1CCCC1	-88.9%
CCN(Cc1cccc(NC(=O)COC)c1)C(C)=O	-125%
CC(C)(C)NC(=O)CN1CCCNCC1	-145%
CN(C)C(=O)N1CC2(CCNCC2)c2cc(F)ccc21	-79.9%
COc1ccc(CC2CCCN2CCCC#N)cc1 (centres undefined)	-54.7%
Cc1cc(C)n(C(=O)Cn2nc(C)c(I)c2C)n1	-6.52%
O=C(c1cn(CC(=O)N2CCc3[nH]cnc3C2)c2ccccc12)C1CC1	10.2%
CS(=O)(=O)N1CCN(CC(O)COc2ccc(Cl)cc2)CC1 (centres undefined)	-38.6%

SMILES	cytotoxicity at 10 µM
CCCN(C(=O)c1cnccn1)c1nc2c(s1)CCc1c-2cnn1C	-16.7%
OC(CNCc1nnc2ccccn12)c1ccc2c(c1)OCO2 (centres undefined)	5.79%
CC(C(=O)Nc1ncccn1)N1CCc2[nH]nc(C(F)(F)F)c2C1 (centres undefined)	-0.583%
CCC(=O)N1CCN(C(=O)Nc2cccc(N3CCOCC3)c2)CC1	-3.1%
COc1ccc(Br)cc1CC(=O)Nc1cc(C)n[nH]1	-0.405%
Cc1cc(C)nc(N2CCCC(Cn3cc(CN(C)C)nn3)C2)n1 (centres undefined)	-5.43%
CCc1ocnc1C(=O)N1CCOC(c2nc(C(C)C)n[nH]2)C1 (centres undefined)	7.43%
COc1ccc(NC(=O)Cn2c(=O)nc(N)c3cc(C)sc32)cc1	2.31%
CC(C)N(C)Cc1cnc2n1CCN(Cc1ccco1)C2	2.22%
COc1ccc(F)c(CN2CCC3(CCC(=O)N(CC(N)=O)C3)CC2)c1	12%
CN1C[C@@H](F)[C@@H](OCc2nc3ccc(C#N)cc3[nH]2)C1	0.434%
c1ccc(-c2ncn(CCCN3CCOCC3)c2-c2ccncc2)cc1	-7.64%
O=C1CCC2(CCN(Cc3cscn3)CC2)CN1CCCO	-5.26%
O=C(NCc1ccoc1)Nc1ccc(CN2CCOC2=O)cc1	14.1%
Cc1nccc(CNS(=O)(=O)N(C)Cc2ccc(Cl)cc2)n1	29.5%
CCCn1ncc(CN2CCCC(C(=O)c3ccc(Cl)cc3C)C2)c1C (centres undefined)	-6.35%
CC(C)(C#N)c1ccc(NS(=O)(=O)CC2CCCCO2)cc1 (centres undefined)	0.548%
Cc1nc(CN2CCC(c3nc4ccccc4n3C)CC2)co1	13.5%
Fc1ccc(Br)c(NCc2nnsc2Cl)c1	14.3%
OC1(CN2CCC(Oc3cccnc3)CC2)CNCCOC1 (centres undefined)	5.92%
N#Cc1cn(C2CC2)c(=O)n(CC(O)c2ccc(F)cc2)c1=O (centres undefined)	2.37%
